Structures can show the parent of a compound that is named as a salt. No end group written: not given here. *: point of attachment. Biotin = O=C1N[C@H]2[C@H](CS[C@H]2CCCCC(=O)*)N1; Ahx = NCCCCCC(=O)O
What was measured:
[1] = tested on: LPS-induced sepsis in mice; test: Low-dose LPS; assay type: in vivo, mouse; conditions: for plasma IL-1β levels: mild sepsis, at 24 h, vs saline, n = 10
Summary of the method: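 C57BL/6J and Gsdmd−/− mice (8–10 weeks, 50:50 female:male) were randomized, unblinded, and given LPS (O55:B5) 15 mg per kg i.p. At 16 h they received saline or test peptide 1 mg per kg i.v. Blood AST, BUN, ALT and CK were measured at day 2 (n = 6). Plasma IL-1β was measured by ELISA (n = 10).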

[2] = tested on: LPS-induced sepsis in mice; test: Moderate LPS; assay type: in vivo, mouse; conditions: at 6 h, n = 10; for plasma IL-1β levels: vs saline
Summary of the method: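 Sepsis was induced in wild-type mice (8–10 weeks, mixed sex) with LPS (O55:B5) 25 mg per kg i.p. At 5 h after LPS they received saline or test peptide 2 mg per kg i.v. Reference pore inhibitors were given i.p. Plasma IL-1β was measured by ELISA every 3 h up to 48 h.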

[3] = tested on: LPS-induced sepsis in mice; test: Severe LPS; assay type: in vivo, mouse; conditions: at 5 h, n = 10; for plasma IL-1β levels: vs saline
[4] = tested on: human blood leukocytes; test: Pyroptosis in human whole blood; assay type: cell-based; conditions: DSF vs PBS, LPS + nigericin-treated blood, 1 h
[5] = tested on: BMDMs; test: Cell membrane repair: CHMP4–GFP puncta and Annexin V; assay type: cell-based, mouse; conditions: 2 mM EDTA + 15 µM SK56, LPS + nigericin
[6] = target: T1, pyroptotic cytomembranes, which contain GSDMD-NT pores (Homo sapiens, UniProt P57764); test: Biolayer interferometry, pyroptotic cytomembranes; assay type: binding
T1 sequence (P57764 1-275 limits assumed): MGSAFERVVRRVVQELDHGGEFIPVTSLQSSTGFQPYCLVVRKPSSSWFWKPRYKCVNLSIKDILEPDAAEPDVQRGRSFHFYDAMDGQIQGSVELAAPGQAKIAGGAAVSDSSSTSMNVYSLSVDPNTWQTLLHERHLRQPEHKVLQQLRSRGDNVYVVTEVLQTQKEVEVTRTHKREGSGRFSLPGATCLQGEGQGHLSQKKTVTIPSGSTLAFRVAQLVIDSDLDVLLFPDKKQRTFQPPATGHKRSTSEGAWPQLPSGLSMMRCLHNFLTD

Row | Compound | plasma IL-1β levels [1] | organ damage markers in the plasma [2] | plasma IL-1β levels [2] | organ damage markers in the plasma [3] | plasma IL-1β levels [3] | secretion of IL-1β and IL-18 [4] | proportion of Annexin V+ BMDMs [5] | blood biochemical markers (AST, BUN, ALT and CK) ([1]; LPS 15 mg/kg, treatment at 16 h, day 2, vs saline-treated WT mice, n = 6) | Kd [6] [nM]
1 | COC(=O)/C=C/C(=O)OC [DMF, dimethyl fumarate] | reduced plasma IL-1β levels | lowered levels of organ damage markers | reduced plasma IL-1β levels | lowered levels of organ damage markers | reduced plasma IL-1β levels |  |  |  | 
2 | CCN(CC)C(=S)SSC(=S)N(CC)CC [DSF, disulfiram] | reduced plasma IL-1β levels |  | reduced plasma IL-1β levels | failed to suppress BUN but inhibited the other three organ damage markers | reduced plasma IL-1β levels | completely blocked |  |  | 
3 | O=C(O)CN(CCN(CC(=O)O)CC(=O)O)CC(=O)O [EDTA] |  |  |  |  |  |  | restored the proportion of Annexin V^+ BMDMs to the level seen in BMDMs without SK56 treatment |  | 
4 | COc1nccnc1NS(=O)(=O)c1ccc(NC(=O)/C=C/c2ccc([N+](=O)[O-])s2)cc1 [NSA, necrosulfonamide] |  | lowered levels of organ damage markers |  | lowered levels of organ damage markers | had no effect |  |  | inhibited AST, BUN, ALT and CK | 
5 | {Biotin-Ahx-Ahx}-SLEEFAKRVVEELVKEFNLDKRQESYLEMSALIQAQMGISERIIEIVLRHAAQTLK [Biotinylated SK56] |  |  |  |  |  |  |  |  | 10.9
